Test results taken from ChEMBL document CHEMBL1140910, “Fluorinated benzyloxyphenyl piperidine-4-carboxamides with dual function against thrombosis: inhibitors of factor Xa and platelet aggregation” (J Med Chem, 2009).
Active and inactive are the calls of the source. The calls are words filed in the database; no cut-off is given here.

tested on: Plasma; assay: Anticoagulant activity in human plasma assessed as effect on double the activated partial thromboplastin time upto 1 mM; assay type: functional, cell-free
Procedure, shortened: (§1)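 Pooled lyophilized human plasma with aPTT reagent and 0.025 mol/L CaCl2; inhibitor or solvent at increasing concentrations incubated with plasma 3 min at 37 °C. Clotting time read on a coagulometer against control plasma, triplicate measurements; concentration giving 2-fold aPTT prolongation calculated from concentration-response curves.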

| Compound | Activity |
| --- | --- |
| O=C(Nc1cccc(OCc2ccccc2)c1)C1CCNCC1 | inactive |

tested on: Plasma; assay: Anticoagulant activity in human plasma assessed as concentration required to double the activated partial thromboplastin time; assay type: functional; procedure, shortened: as §1

| Compound | 2PT [µM] |
| --- | --- |
| O=C(Nc1cccc(OCc2ccc(-c3ccc(C(F)(F)F)cc3)cc2)c1)C1CCNCC1 | 140 |
| O=C(Nc1cccc(OCc2ccc(-c3cc(F)cc(F)c3)cc2)c1)C1CCNCC1 | 190 |
| O=C(Nc1cccc(OCc2ccc(-c3cccc(F)c3)cc2)c1)C1CCNCC1 | 205 |

biological target: Prothrombin (Bos taurus, UniProt P00735); assay: Inhibition of bovine factor 2a by amydolitic assay
Procedure, shortened: (§2)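 Bovine thrombin (0.41 U/mL) in 10 mM Tris pH 8 with 0.15 M NaCl and 0.1% PEG 6000, compound (final 10 nM–0.25 mM, ≤2% DMSO) for 30 min at 25 °C, then 0.050 mM S-2238.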

| Ki [µM] | Compound |
| --- | --- |
| 26.7 | O=C(Nc1cccc(OCc2ccc(-c3c(F)cc(F)cc3F)cc2)c1)C1CCNCC1 |
| 40.4 | N=C(N)N1CCC(C(=O)Nc2cccc(OCc3ccc(-c4ccccc4)cc3)c2)CC1 |
| 54 | O=C(Nc1cccc(OCc2ccc(-c3ccc(F)cc3F)cc2)c1)C1CCNCC1 |
| 160 | N=C(N)N1CCCC(C(=O)Nc2cccc(OCc3ccc(F)cc3)c2)C1 (centres undefined) |
| 31.3 | N=C(N)N1CCCC(C(=O)Nc2cccc(OCc3ccc(-c4ccccc4)cc3)c2)C1 (centres undefined) |
| 20.8 | N=C(N)N1CCC(C(=O)Nc2cccc(OCc3ccc(F)cc3)c2)CC1 |

biological target: Prothrombin (Bos taurus) (UniProt P00735); assay: Inhibition of bovine factor 2a at 250 uM by amydolitic assay; procedure, shortened: as §2

| inhibition [%] | Compound |
| --- | --- |
| < 30 | CCCCCCOc1ccc(NC(=O)C2CCCNC2)cc1 (centres undefined) |
| < 30 | O=C(Nc1cccc(OCc2ccc(-c3ccc(C(F)(F)F)cc3)cc2)c1)C1CCNCC1 |
| < 30 | O=C(Nc1ccc(OCc2ccc(F)cc2)cc1)C1CCNCC1 |
| < 30 | O=C(Nc1ccc(OCc2ccc(F)cc2)cc1)C1CCCNC1 (centres undefined) |
| < 30 | O=C(Nc1cccc(OCc2ccc(-c3cc(F)c(F)c(F)c3)cc2)c1)C1CCNCC1 |
| < 30 | O=C(Nc1cccc(OCc2ccc(-c3ccccc3F)cc2)c1)C1CCNCC1 |
| < 30 | O=C(Nc1cccc(OCc2ccc(F)cc2)c1)C1CCCNC1 (centres undefined) |
| < 30 | O=C(Nc1cccc(OCc2ccc(-c3cc(F)cc(F)c3)cc2)c1)C1CCNCC1 |
| < 30 | O=C(Nc1cccc(OCc2ccc(-c3ccccc3)cc2)c1)C1CCCNC1 (centres undefined) |
| < 30 | O=C(Nc1ccc(OCc2ccc(-c3ccccc3)cc2)cc1)C1CCCNC1 (centres undefined) |
| < 30 | O=C(Nc1cccc(OCc2ccccc2)c1)C1CCCNC1 (centres undefined) |
| < 30 | O=C(Nc1cccc(OCc2ccc(-c3ccc(F)cc3)cc2)c1)C1CCNCC1 |
| < 30 | O=C(Nc1cccc(OCc2ccc(-c3ccccc3)cc2)c1)C1CCNCC1 |
| < 30 | O=C(Nc1cccc(OCc2ccc(-c3cccc(F)c3)cc2)c1)C1CCNCC1 |
| < 30 | O=C(Nc1cccc(OCc2ccc(-c3cccc(F)c3F)cc2)c1)C1CCNCC1 |
| < 30 | O=C(Nc1cccc(OCc2ccc(F)cc2)c1)C1CCNCC1 |
| < 30 | CCCCCCOc1cccc(NC(=O)C2CCCNC2)c1 (centres undefined) |
| < 30 | O=C(Nc1cccc(OCc2ccccc2)c1)C1CCNCC1 |
| < 30 | O=C(Nc1ccc(OCc2ccc(-c3ccccc3)cc2)cc1)C1CCNCC1 |
| < 30 | O=C(Nc1cccc(OCc2ccc(-c3c(F)cccc3F)cc2)c1)C1CCNCC1 |
| < 30 | O=C(Nc1cccc(OCc2ccc(-c3cc(F)ccc3F)cc2)c1)C1CCNCC1 |

tested on: Platelet; assay: Inhibition of ADP-induced platelet aggregation in human platelet rich plasma; assay type: functional
Procedure, shortened: (§3)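 Citrated human venous blood spun 800 rpm 15 min at 21 °C for PRP, platelets adjusted to 230000 µL-1 with PPP. PRP preincubated with compound (final 10 µM–1 mM, 0.5% DMSO) 5 min at 37 °C with stirring, then 10 µM final ADP or epinephrine. Turbidimetric (Born) transmittance at 640 nm over 5 min. IC50 from sigmoid fit, ≥3 determinations in duplicate, mean ± SEM.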

| IC50 [µM] | Compound |
| --- | --- |
| 85 | CCCCCCOc1ccc(NC(=O)C2CCCNC2)cc1 (centres undefined) |
| 65.7 | O=C(Nc1cccc(OCc2ccc(-c3ccc(C(F)(F)F)cc3)cc2)c1)C1CCNCC1 |
| 121 | O=C(Nc1ccc(OCc2ccc(F)cc2)cc1)C1CCNCC1 |
| 116 | O=C(Nc1ccc(OCc2ccc(F)cc2)cc1)C1CCCNC1 (centres undefined) |
| 76.7 | O=C(Nc1cccc(OCc2ccc(-c3cc(F)c(F)c(F)c3)cc2)c1)C1CCNCC1 |
| 62.7 | O=C(Nc1cccc(OCc2ccc(-c3ccccc3F)cc2)c1)C1CCNCC1 |
| 103 | O=C(Nc1cccc(OCc2ccc(F)cc2)c1)C1CCCNC1 (centres undefined) |
| 27.8 | O=C(Nc1cccc(OCc2ccc(-c3cc(F)cc(F)c3)cc2)c1)C1CCNCC1 |
| 400 | N=C(N)N1CCC(C(=O)Nc2cccc(OCc3ccc(-c4ccccc4)cc3)c2)CC1 |
| 153 | O=C(Nc1cccc(OCc2ccc(-c3ccccc3)cc2)c1)C1CCCNC1 (centres undefined) |
| 125 | O=C(Nc1ccc(OCc2ccc(-c3ccccc3)cc2)cc1)C1CCCNC1 (centres undefined) |
| 98.8 | O=C(Nc1cccc(OCc2ccc(-c3ccc(F)cc3F)cc2)c1)C1CCNCC1 |
| 274 | N=C(N)N1CCCC(C(=O)Nc2cccc(OCc3ccc(F)cc3)c2)C1 (centres undefined) |
| > 1000 | N=C(N)N1CCCC(C(=O)Nc2cccc(OCc3ccc(-c4ccccc4)cc3)c2)C1 (centres undefined) |
| 128 | O=C(Nc1cccc(OCc2ccccc2)c1)C1CCCNC1 (centres undefined) |
| 35 | O=C(Nc1cccc(OCc2ccc(-c3ccc(F)cc3)cc2)c1)C1CCNCC1 |
| 111 | O=C(Nc1cccc(OCc2ccc(-c3ccccc3)cc2)c1)C1CCNCC1 |
| 768 | N=C(N)N1CCC(C(=O)Nc2cccc(OCc3ccc(F)cc3)c2)CC1 |
| 34.7 | O=C(Nc1cccc(OCc2ccc(-c3cccc(F)c3)cc2)c1)C1CCNCC1 |
| 983 | COc1ccc(NC(=O)C2CCCNC2)cc1 (centres undefined) |
| 68 | O=C(Nc1cccc(OCc2ccc(F)cc2)c1)C1CCNCC1 |
| 113 | CCCCCCOc1cccc(NC(=O)C2CCCNC2)c1 (centres undefined) |
| 229 | O=C(Nc1cccc(OCc2ccccc2)c1)C1CCNCC1 |
| 135 | O=C(Nc1ccc(OCc2ccc(-c3ccccc3)cc2)cc1)C1CCNCC1 |

biological target: T1, Coagulation factor X (Homo sapiens, UniProt P00742); assay: Inhibition of human factor 10a by amydolitic assay
Procedure, shortened: (§4)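 Human factor Xa (2 nM) in 10 mM Tris pH 8, 0.15 M NaCl, 0.1% PEG 6000, preincubated 30 min at 25 °C with compound (final 10 nM–0.25 mM, ≤2% DMSO). Started with 0.04 mM S-2765; p-nitroanilide release at 405 nm for 5 min, 25 °C. Initial velocities give IC50 (≥3 determinations), Ki by Cheng-Prusoff.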

T1 sequence (P00742 41-179 limits assumed): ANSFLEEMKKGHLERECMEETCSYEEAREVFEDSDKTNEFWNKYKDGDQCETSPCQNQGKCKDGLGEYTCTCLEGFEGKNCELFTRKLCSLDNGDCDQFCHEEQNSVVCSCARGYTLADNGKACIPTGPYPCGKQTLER
T1 sequence (P00742 235-488 limits assumed): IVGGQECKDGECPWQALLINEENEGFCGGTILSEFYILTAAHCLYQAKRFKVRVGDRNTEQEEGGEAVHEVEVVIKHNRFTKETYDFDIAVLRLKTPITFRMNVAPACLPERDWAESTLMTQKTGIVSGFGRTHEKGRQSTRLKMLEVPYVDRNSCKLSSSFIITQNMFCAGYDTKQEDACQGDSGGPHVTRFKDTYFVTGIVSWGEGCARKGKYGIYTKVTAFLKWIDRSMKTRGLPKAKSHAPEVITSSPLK

| Ki [µM] | Compound |
| --- | --- |
| 0.057 | O=C(Nc1cccc(OCc2ccc(-c3ccc(C(F)(F)F)cc3)cc2)c1)C1CCNCC1 |
| 9.47 | O=C(Nc1cccc(OCc2ccc(-c3c(F)cc(F)cc3F)cc2)c1)C1CCNCC1 |
| 0.666 | O=C(Nc1cccc(OCc2ccc(-c3cc(F)c(F)c(F)c3)cc2)c1)C1CCNCC1 |
| 0.767 | O=C(Nc1cccc(OCc2ccc(-c3ccccc3F)cc2)c1)C1CCNCC1 |
| 260 | O=C(Nc1cccc(OCc2ccc(F)cc2)c1)C1CCCNC1 (centres undefined) |
| 0.13 | O=C(Nc1cccc(OCc2ccc(-c3cc(F)cc(F)c3)cc2)c1)C1CCNCC1 |
| 5.2 | N=C(N)N1CCC(C(=O)Nc2cccc(OCc3ccc(-c4ccccc4)cc3)c2)CC1 |
| 2.5 | O=C(Nc1cccc(OCc2ccc(-c3ccccc3)cc2)c1)C1CCCNC1 (centres undefined) |
| 0.512 | O=C(Nc1cccc(OCc2ccc(-c3ccc(F)cc3F)cc2)c1)C1CCNCC1 |
| 57 | N=C(N)N1CCCC(C(=O)Nc2cccc(OCc3ccc(F)cc3)c2)C1 (centres undefined) |
| 2 | N=C(N)N1CCCC(C(=O)Nc2cccc(OCc3ccc(-c4ccccc4)cc3)c2)C1 (centres undefined) |
| 3.87 | O=C(Nc1cccc(OCc2ccc(-c3ccc(F)cc3)cc2)c1)C1CCNCC1 |
| 1 | O=C(Nc1cccc(OCc2ccc(-c3ccccc3)cc2)c1)C1CCNCC1 |
| 33.8 | N=C(N)N1CCC(C(=O)Nc2cccc(OCc3ccc(F)cc3)c2)CC1 |
| 0.177 | O=C(Nc1cccc(OCc2ccc(-c3cccc(F)c3)cc2)c1)C1CCNCC1 |
| 0.548 | O=C(Nc1cccc(OCc2ccc(-c3cccc(F)c3F)cc2)c1)C1CCNCC1 |
| 126 | O=C(Nc1ccc(OCc2ccc(-c3ccccc3)cc2)cc1)C1CCNCC1 |
| 1.45 | O=C(Nc1cccc(OCc2ccc(-c3c(F)cccc3F)cc2)c1)C1CCNCC1 |
| 1.27 | O=C(Nc1cccc(OCc2ccc(-c3cc(F)ccc3F)cc2)c1)C1CCNCC1 |

biological target: T1, Coagulation factor X; assay: Inhibition of human factor 10a at 250 uM by amydolitic assay; procedure, shortened: as §4

| inhibition [%] | Compound |
| --- | --- |
| < 30 | CCCCCCOc1ccc(NC(=O)C2CCCNC2)cc1 (centres undefined) |
| < 30 | O=C(Nc1ccc(OCc2ccc(F)cc2)cc1)C1CCNCC1 |
| < 30 | O=C(Nc1ccc(OCc2ccc(F)cc2)cc1)C1CCCNC1 (centres undefined) |
| < 30 | O=C(Nc1ccc(OCc2ccc(-c3ccccc3)cc2)cc1)C1CCCNC1 (centres undefined) |
| < 30 | O=C(Nc1cccc(OCc2ccccc2)c1)C1CCCNC1 (centres undefined) |
| < 30 | O=C(Nc1cccc(OCc2ccc(F)cc2)c1)C1CCNCC1 |
| < 30 | CCCCCCOc1cccc(NC(=O)C2CCCNC2)c1 (centres undefined) |
| < 30 | O=C(Nc1cccc(OCc2ccccc2)c1)C1CCNCC1 |

species: Bos taurus; assay: Inhibition of bovine alpha-chymotrypsin at 250 uM by amydolitic assay
Procedure, shortened: (§5)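 Bovine α-chymotrypsin (0.4 µg/mL) in 50 mM Tris pH 7.5 with 50 mM CaCl2, incubated with compound (final 10 nM–0.25 mM) or DMSO 10 min at 25 °C. Substrate 0.185 mM N-succinyl-Ala-Ala-Pro-Phe-p-nitroanilide added; 405 nm read 5 min at 25 °C. Initial-rate IC50 (≥3 determinations) converted to Ki by Cheng-Prusoff.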

| inhibition [%] | Compound |
| --- | --- |
| < 30 | O=C(Nc1cccc(OCc2ccc(-c3ccc(C(F)(F)F)cc3)cc2)c1)C1CCNCC1 |
| < 30 | O=C(Nc1cccc(OCc2ccc(-c3c(F)cc(F)cc3F)cc2)c1)C1CCNCC1 |
| < 30 | O=C(Nc1cccc(OCc2ccc(-c3cc(F)c(F)c(F)c3)cc2)c1)C1CCNCC1 |
| < 30 | O=C(Nc1cccc(OCc2ccc(-c3ccccc3F)cc2)c1)C1CCNCC1 |
| < 30 | O=C(Nc1cccc(OCc2ccc(-c3ccc(F)cc3F)cc2)c1)C1CCNCC1 |
| < 30 | O=C(Nc1cccc(OCc2ccc(-c3ccc(F)cc3)cc2)c1)C1CCNCC1 |
| < 30 | O=C(Nc1cccc(OCc2ccc(-c3c(F)cccc3F)cc2)c1)C1CCNCC1 |
| < 30 | O=C(Nc1cccc(OCc2ccc(-c3cc(F)ccc3F)cc2)c1)C1CCNCC1 |

biological target: not listed separately; assay: Inhibition of bovine alpha-chymotrypsin by amydolitic assay; set-up: species or system Bos taurus; procedure, shortened: as §5

| Ki [µM] | Compound |
| --- | --- |
| 60.3 | O=C(Nc1cccc(OCc2ccc(-c3cc(F)cc(F)c3)cc2)c1)C1CCNCC1 |
| 31 | O=C(Nc1cccc(OCc2ccc(-c3cccc(F)c3)cc2)c1)C1CCNCC1 |
| 60 | O=C(Nc1cccc(OCc2ccc(-c3cccc(F)c3F)cc2)c1)C1CCNCC1 |

tested on: Platelet; assay: Inhibition of epinephrine-induced platelet aggregation in human platelet rich plasma; assay type: functional; procedure, shortened: as §3

| IC50 [µM] | Compound |
| --- | --- |
| 43 | CCCCCCOc1ccc(NC(=O)C2CCCNC2)cc1 (centres undefined) |
| 93 | O=C(Nc1ccc(OCc2ccc(F)cc2)cc1)C1CCNCC1 |
| 90 | O=C(Nc1ccc(OCc2ccc(F)cc2)cc1)C1CCCNC1 (centres undefined) |
| 70 | O=C(Nc1cccc(OCc2ccc(F)cc2)c1)C1CCCNC1 (centres undefined) |
| 17 | O=C(Nc1cccc(OCc2ccc(-c3cc(F)cc(F)c3)cc2)c1)C1CCNCC1 |
| 244 | N=C(N)N1CCC(C(=O)Nc2cccc(OCc3ccc(-c4ccccc4)cc3)c2)CC1 |
| 87 | O=C(Nc1cccc(OCc2ccc(-c3ccccc3)cc2)c1)C1CCCNC1 (centres undefined) |
| 19 | O=C(Nc1cccc(OCc2ccc(-c3ccc(F)cc3)cc2)c1)C1CCNCC1 |
| 54 | O=C(Nc1cccc(OCc2ccc(-c3ccccc3)cc2)c1)C1CCNCC1 |
| 14.4 | O=C(Nc1cccc(OCc2ccc(-c3cccc(F)c3)cc2)c1)C1CCNCC1 |
| 36 | O=C(Nc1cccc(OCc2ccc(F)cc2)c1)C1CCNCC1 |
